These results are taken from ChEMBL document CHEMBL1121917, “Structure--activity relationships in a broad-spectrum anthelmintic series. Acid chloride phenylhydrazones. 1. Aryl substitutions and chloride variations” (1981).

For assay [1], the species on record is Canis familiaris. The experiment in a line: Percent reduction in Uncinaria eggs per gram, after oral treatment of 100 mg/dog dose of compound in a single treatment. Type of assay: functional, Canis lupus familiaris, Egg. The gist of the method:
(§1)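 Dogs naturally infected with Toxascaris leonina were experimentally infected with mixed Ancylostoma caninum and Uncinaria stenocephala larvae. Finely ground compound was given orally in gelatin capsules. Three egg count determinations were made before and three after treatment in each experiment.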

Assay [2] is filed under the species Canis familiaris. Kind of assay: Percent reduction in Toxascaris eggs per gram, after oral treatment of 100 mg/dog dose of compound in a single treatment. Format: functional, Canis lupus familiaris, Egg. Put shortly: as §1
The species entered for assay [3] is Canis familiaris. The experiment in a line: Percent reduction in Ancylostoma eggs per gram, after oral treatment of 100 mg/dog dose of compound in a single treatment. Format: functional, Canis lupus familiaris, Egg. Put shortly:
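Dogs naturally infected with Toxascaris leonina were experimentally infected with mixed Ancylostoma caninum and Uncinaria stenocephala larvae. Finely ground compound was given orally in gelatin capsules. Fecal egg counts were taken three times before and three times after treatment, and activity was taken as the fall in egg counts.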

The test system of assay [4] is Ovis aries. The experiment in a line: Percent reduction in Trichuris eggs per gram, after treatment with 100 mg/kg dose of compound perorally in sheep. Format: functional, Egg. The settings on record: route oral. Put shortly:
(§2)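 Naturally parasitized lambs, dosed orally either with a suspension by stomach tube or with finely ground compound in gelatin capsules by balling gun. Activity was scored by the clinical test method, meaning a significant fall in helminth egg counts after treatment.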

For assay [5], the system named is Ovis aries. The experiment in a line: Percent reduction in Haemonchus eggs per gram, after treatment with 100 mg/kg dose of compound perorally in sheep. The settings on record: route oral. Format: functional, Egg. Put shortly:
(§3)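 Naturally parasitized lambs received compound orally, either as the aqueous suspension by stomach tube or as finely ground powder in gelatin capsules by balling gun. Activity was judged by the clinical test method, as a significant decrease in posttreatment helminth egg counts.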

Assay [6] deals with Ovis aries. Kind of assay: Percent reduction in Oesophagostomum eggs per gram, after treatment with 100 mg/kg dose of compound perorally in sheep. The settings on record: route oral. Format: functional, Egg. The gist of the method:
(§4)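 Naturally parasitized lambs were dosed orally at the stated mg/kg. Dosing was either as a suspension of finely ground compound by stomach tube, or as ground compound weighed into gelatin capsules and given by balling gun. Activity was scored by the clinical test method: the decrease in posttreatment helminth eggs per gram.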

Assay [7] has as its system Ovis aries. The experiment in a line: Percent reduction in Trichostrongylus eggs per gram, after treatment with 100 mg/kg dose of compound perorally in sheep. Format: functional, Egg. The settings on record: route oral. Put shortly: as §2
In assay [8] the test system is Ovis aries. Kind of assay: Percent reduction in Ostertagia eggs per gram, after treatment with 100 mg/kg dose of compound perorally in sheep. The settings on record: route oral. Format: functional, Egg. Put shortly: as §4
For assay [9], the system named is Ovis aries. The experiment in a line: Percent reduction in Cooperia eggs per gram, after treatment with 100 mg/kg dose of compound perorally in sheep. Type of assay: functional, Egg. The note with it: route oral. Put shortly: as §3
Assay [10] has as its system Ovis aries. Kind of assay: Percent reduction in Strongyloides eggs per gram, after treatment with 100 mg/kg dose of compound perorally in sheep. Format: functional, Egg. The settings on record: route oral. Put shortly: as §2
The species named for assay [11] is Mus musculus. The experiment in a line: Percent clearance of Nematospiroides dubius from mouse after oral treatment of 1.87 mg/mouse/day. Format: functional. The gist of the method:
(§5)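 Mice naturally carrying Syphacia obvelata were experimentally infected with Nematospiroides dubius and Hymenolepis nana, then grouped after a 2-week prepatency. Finely ground compound was suspended in aqueous 0.10% carboxymethylcellulose, 0.04% polysorbate 80 and 0.0042% polyparaben, and 0.1 mL was given orally by cannula once daily for 4 days to five mice. Necropsy followed 2 days later, scoring presence or absence of each parasite. Control clearance was subtracted from the treated clearance.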

For assay [12], the species on record is Mus musculus. Kind of assay: Percent clearance of Syphacaia obvelata from mouse after oral treatment of 1.87 mg/mouse/day. Format: functional. Put shortly: as §5
The subject of assay [13] is Ovis aries. Kind of assay: Percent reduction in Haemonchus eggs per gram, after treatment of 150 mg/kg dose of compound perorally; Toxic. The settings on record: Egg.
The species named for assay [14] is Mus musculus. Kind of assay: Percent clearance of Nematospiroides dubius from mouse after oral treatment of 3.75 mg/mouse/day. Type of assay: functional. Put shortly: as §5
Assay [15] is filed under the species Mus musculus. The experiment in a line: Percent clearance of Syphacaia obvelata from mouse after oral treatment of 3.75 mg/mouse/day. Type of assay: functional. Put shortly: as §5
Assay [16] has as its system Ovis aries. Kind of assay: Percent reduction in Trichuris eggs per gram, after oral treatment of 100 mg/kg dose of compound perorally in sheep. Format: functional, Egg.
Assay [17] deals with Ovis aries. Kind of assay: Percent reduction in Oesophagostomum eggs per gram, after oral treatment of 100 mg/kg dose of compound perorally in sheep. Type of assay: functional, Egg. The gist of the method:
as §4

Assay [18] concerns Ovis aries. Kind of assay: Percent reduction in Nematodirus eggs per gram, after oral treatment of 100 mg/kg dose of compound perorally in sheep. Type of assay: functional, Egg. The gist of the method: as §4
Assay [19] relates to Ovis aries. Kind of assay: Percent reduction in Trichostrongylus eggs per gram, after oral treatment of 100 mg/kg dose of compound perorally in sheep. Type of assay: functional, Egg. Put shortly:
as §2

Assay [20] concerns Ovis aries. Kind of assay: Percent reduction in Ostertagia eggs per gram, after oral treatment of 100 mg/kg dose of compound perorally in sheep. Format: functional, Egg. The gist of the method:
as §4

The test system of assay [21] is Ovis aries. The experiment in a line: Percent reduction in Haemonchus eggs per gram, after oral treatment of 100 mg/kg dose of compound perorally in sheep. Format: functional, Egg. The gist of the method: as §3
The test system of assay [22] is Ovis aries. The experiment in a line: Percent reduction in Strongyloides eggs per gram, after oral treatment of 100 mg/kg dose of compound perorally in sheep. Format: functional, Egg. Put shortly: as §2
For assay [23], the species on record is Mus musculus. Kind of assay: Percent clearance of Nematospiroides dubius from mouse after oral treatment of 0.32 mg/mouse/day. Type of assay: functional. Put shortly: as §5
Assay [24] is filed under the species Mus musculus. The experiment in a line: Percent clearance of Syphacaia obvelata from mouse after oral treatment of 0.32 mg/mouse/day. Format: functional. Put shortly: as §5
The species entered for assay [25] is Mus musculus. Kind of assay: Percent clearance of Nematospiroides dubius from mouse after oral treatment of 7.5 mg/mouse/day. Type of assay: functional. The gist of the method: as §5
The species named for assay [26] is Mus musculus. Kind of assay: Percent clearance of Syphacaia obvelata from mouse after oral treatment of 7.5 mg/mouse/day. Format: functional. Put shortly:
as §5

Assay [27] is filed under the species Mus musculus. The experiment in a line: Percent clearance of Hymenolepis nana from mouse after oral treatment of 7.5 mg/mouse/day. Type of assay: functional. The gist of the method:
as §5

The species entered for assay [28] is Mus musculus. The experiment in a line: Percent clearance of Nematospiroides dubius from mouse after oral treatment of 0.47 mg/mouse/day. Format: functional. The gist of the method:
as §5

The species named for assay [29] is Mus musculus. The experiment in a line: Percent clearance of Syphacaia obvelata from mouse after oral treatment of 0.47 mg/mouse/day. Format: functional. Put shortly:
as §5

Assay [30] is filed under the species Canis familiaris. The experiment in a line: percent reduction in Toxascaris eggs per gram, after oral treatment of 50 mg/dog dose of compound in a single treatment. Format: functional, Canis lupus familiaris, Egg. Put shortly: as §1
Assay [31] is filed under the species Canis familiaris. Kind of assay: percent reduction in Uncinaria eggs per gram, after oral treatment of 50 mg/dog dose of compound in a single treatment. Format: functional, Canis lupus familiaris, Egg. Put shortly: as §1
For assay [32], the species on record is Canis familiaris. The experiment in a line: Percent reduction in Uncinaria eggs per gram, after oral treatment of 200 mg/dog dose of compound in a single treatment. Format: functional, Canis lupus familiaris, Egg. Put shortly:
as §1

Assay [33] is filed under the species Canis familiaris. The experiment in a line: percent reduction in Ancylostoma eggs per gram, after oral treatment of 100 mg/dog dose of compound in a single treatment. Format: functional, Canis lupus familiaris, Egg. The gist of the method:
as §1

Assay [34] relates to Ovis aries. The experiment in a line: Percent reduction in Haemonchus eggs per gram, after treatment of 100 mg/kg dose of compound perorally in sheep; Toxic. More on the design: dose 100 mg/kg. Type of assay: functional, organism-based. The settings on record: Egg. Put shortly: as §3

With `Cc1ccccc1/C(Cl)=N/Nc1c(Cl)cc(Cl)cc1Cl`, the Reduction in the assay filed under Canis familiaris [1] amounted to 20%; in the assay filed under Canis familiaris [2], 100%; in the assay filed under Canis familiaris [3], 0%; in the assay on Ovis aries [4] it was 0%; in the assay on Ovis aries [5] it was 85%; in the assay with Ovis aries [6], 11%. The Reduction in the assay on Ovis aries [7] is reported as 14%; in the assay with Ovis aries [8] it was 67%; with Ovis aries [9] it was 33%; with Ovis aries [10], 85%.

As for `Cl/C(=N\Nc1ccccc1)c1cccc(Cl)c1`, the Parasite_Clearance in the assay listed under Mus musculus [11] and in the assay filed under Mus musculus [12] was 100% each time. The Reduction entry in the assay on Ovis aries [13] was “Toxic”.

In the case of `Cl/C(=N\Nc1cc(Cl)c(Cl)cc1Cl)c1ccccc1`, the Parasite_Clearance is listed as 0% in the assay filed under Mus musculus [14] and 33% in the assay filed under Mus musculus [15].

With `Cl/C(=N\Nc1ccccc1)c1ccc(Cl)cc1`, the Reduction came out at 0% in the assay on Ovis aries [16]; 100% in the assay on Ovis aries [17]; 100% in the assay on Ovis aries [18]; 99% with Ovis aries [19]; 100% with Ovis aries [20]; 100% in the assay with Ovis aries [21]. In addition, the Reduction in the assay with Ovis aries [22] is 100%.

On to `Cl/C(=N\Nc1ccc(Br)cc1Br)c1ccccc1`, for which the Parasite_Clearance in the assay filed under Mus musculus [23] and in the assay filed under Mus musculus [24] was 0% throughout.

As for `Cc1cc(Cl)ccc1N/N=C(\Cl)c1ccccc1`, the Parasite_Clearance in the assay filed under Mus musculus [25] and in the assay listed under Mus musculus [26] was 0% each time.

On to `O=[N+]([O-])c1ccc(/C(Cl)=N/Nc2ccccc2)c(Cl)c1`, for which the Parasite_Clearance in the assay filed under Mus musculus [25] and in the assay filed under Mus musculus [26] was 0% each time.

Take `Cl/C(=N\Nc1c(Cl)cc(Cl)cc1Cl)c1c(Cl)cccc1Cl`: the Parasite_Clearance in the assay listed under Mus musculus [25] and in the assay filed under Mus musculus [27] was 0% throughout.

As for `Cl/C(=N\Nc1ccccc1)c1ccc(Cl)cc1Cl`, the Parasite_Clearance in the assay filed under Mus musculus [28] and in the assay filed under Mus musculus [29] was 0% in each case.

For the compound `Cl/C(=N\Nc1cc(Cl)cc(Cl)c1)c1ccccc1`, the Reduction in the assay filed under Canis familiaris [30] came out at 40%; in the assay listed under Canis familiaris [31] it was 57%; with Ovis aries [4] it was 100%; in the assay with Ovis aries [5], 97%; with Ovis aries [6] it was 0%; in the assay on Ovis aries [7], 100%. Further, the values for the Reduction in the assay on Ovis aries [8] and in the assay with Ovis aries [10] were 100% and 45%, respectively.

Regarding `Cc1cc(/C(Cl)=N/Nc2ccccc2)ccc1[N+](=O)[O-]`, the Reduction in the assay filed under Canis familiaris [1] was 0%; in the assay listed under Canis familiaris [32] it was 55%. In addition, the figures for the Parasite_Clearance in the assay filed under Mus musculus [14] and in the assay listed under Mus musculus [15] were 80% and 100%, respectively.

Turning to `Cl/C(=N\Nc1ccccc1)c1ccc(Cl)c(Cl)c1`, the Parasite_Clearance in the assay listed under Mus musculus [25] was found to be 100%.

For `Cl/C(=N\Nc1c(Cl)cc(Cl)cc1Cl)c1ccc(Br)cc1`, the Parasite_Clearance was 0% in the assay listed under Mus musculus [14] and 40% in the assay listed under Mus musculus [15].

In the case of `Cl/C(=N\Nc1c(Cl)cc(Cl)cc1Cl)c1cccc(Cl)c1`, the Parasite_Clearance in the assay listed under Mus musculus [25] worked out at 50%; in the assay filed under Mus musculus [26], 100%.

Turning to `Cl/C(=N\Nc1c(Cl)cc(Cl)cc1Cl)c1ccc(Cl)c(Cl)c1`, the Parasite_Clearance in the assay filed under Mus musculus [25] and in the assay listed under Mus musculus [27] was 0% in each case.

As for `CC(C)c1ccc(/C(Cl)=N/Nc2ccccc2)cc1`, the Parasite_Clearance in the assay filed under Mus musculus [28] and in the assay filed under Mus musculus [29] was 0% throughout.

In the case of `Cl/C(=N\Nc1ccc(Cl)cc1)c1ccccc1`, the values for the Parasite_Clearance in the assay filed under Mus musculus [28] and in the assay listed under Mus musculus [29] were 100% and 80%, respectively.

As for `Cc1ccccc1N/N=C(\Cl)c1ccccc1`, the Parasite_Clearance in the assay filed under Mus musculus [28] stood at 100%; in the assay listed under Mus musculus [29], 0%.

On to `Cl/C(=N\Nc1ccccc1)c1ccccc1Cl`, for which the values for the Parasite_Clearance in the assay filed under Mus musculus [11] and in the assay listed under Mus musculus [12] were 40% and 20%, respectively.

With `Cl/C(=N\Nc1ccc(Cl)c(Cl)c1)c1ccccc1`, the Reduction was 0% in the assay filed under Canis familiaris [1], 0% in the assay filed under Canis familiaris [33], 0% in the assay filed under Canis familiaris [2] and “Toxic” in the assay with Ovis aries [34].
